ChEMBL document CHEMBL1157145, “Cytotoxic activity of proflavine diureas: synthesis, antitumor, evaluation and DNA binding properties of 1',1''-(acridin-3,6-diyl)-3',3''-dialkyldiureas” (Bioorg Med Chem, 2008)
Activity calls are given as the source filed them. The rule behind the calls is not given here.

Legend:
HCT-116 [1] = experiment: Induction of DNA fragmentation in human HCT116 cells after 48 hrs; type: functional, cell-based
Procedure, shortened: (§1)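 HCT-116 cells were treated for 24 or 48 h. Adherent and floating cells (5 × 10^5) were pooled, fixed in cold 70% ethanol and held overnight at −20 °C. Samples were treated with RNase A (100 µg/mL) and stained with propidium iodide (20 µg/mL) in Vindelov's solution for 30 min at RT. Flow cytometry used 488 nm excitation with emission at 585 nm. Subdiploid (subG0/G1) particles were scored on a logarithmic scale, with debris gated out on FSC × SSC.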

HeLa [2] = experiment: Antiproliferative activity against human HeLa cells assessed as decrease in total cell population at 3.50 uM after 24 hrs; type: functional; design: scale not given: the % may be the effect or the level left
Procedure, shortened: (§2)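 Cells seeded (8 · 10^5 per 60 mm dish), allowed to settle 24 h at 37 °C, 5% CO2, then treated with a single concentration for 24 or 48 h. Adherent and floating cells counted by Coulter counter. Total cell number given as % of untreated control; floating cells as % of total cell number.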

HCT-116 [3] = experiment: Cytotoxicity against human HCT116 cells after 48 hrs by MTT assay; type: functional, cell-based; details: HCT-116, 48 h
HeLa [4] = experiment: Induction of apoptosis in human HeLa cells at 3.50 uM after 24 hrs; type: functional
Procedure, shortened: (§3)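 After 24 or 48 h of drug exposure, all cells were collected, combining trypsinised adherent cells with floating cells from the medium. Cells (1 × 10^6) were fixed in cold 70% ethanol overnight at −20 °C and stained with DAPI (10 µg/mL) for 30 min in the dark at RT. Under fluorescence microscopy, 300 cells per sample were scored, with condensed or fragmented nuclei counted as apoptotic.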

DNA [5] = experiment: Binding affinity to calf thymus DNA at 4 uM by fluorescence spectrophotometric titration; type: nucleic-acid assay; details: Bos taurus
Procedure, shortened: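 ctDNA sonicated in TE buffer, concentration taken from A260 and given in base pairs. Compound (4 µM) in 0.01 M Tris, pH 7.4, 25 °C titrated with ctDNA (0–55 µM bp) until spectra stopped changing. Excitation 424 nm, slit widths 10 nm; binding constant derived from the change in emission.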

HeLa [6] = experiment: Antiproliferative activity against human HeLa cells assessed as increase of floating cells in total cell population at 3.50 uM after 24 hrs; type: functional; procedure, shortened: as §2
HCT-116 [7] = experiment: Antiproliferative activity against human HCT116 cells assessed as increase of floating cells in total cell population at 4.80 uM after 48 hrs; type: functional; procedure, shortened: as §2
HCT-116 [8] = experiment: Cytotoxicity against human HCT116 cells after 72 hrs by MTT assay; type: functional, cell-based; details: Homo sapiens, HCT-116, 72 h
HeLa [9] = experiment: Antiproliferative activity against human HeLa cells assessed as decrease in total cell population at 3.50 uM after 48 hrs; type: functional; design: scale not given: the % may be the effect or the level left; procedure, shortened: as §2
HCT-116 [10] = experiment: Induction of apoptosis in human HCT116 cells at 4.80 uM after 24 hrs; type: functional; procedure, shortened: as §3
HCT-116 [11] = experiment: Induction of apoptosis in human HCT116 cells at 4.80 uM after 48 hrs; type: functional; procedure, shortened: as §3
HeLa [12] = experiment: Cell cycle arrest in human HeLa cells assessed as accumulation at G0/G1 phase at 3.50 uM after 48 hrs; type: functional
Procedure, shortened: (§4)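 Cells seeded at 8 · 10^5 per 60 mm dish, allowed to settle 24 h (37 °C, 5% CO2), then exposed to the drug for 24 or 48 h. Adherent plus floating cells (5 · 10^5) were fixed in cold 70% ethanol at −20 °C overnight, treated with RNase A (100 µg/mL) and stained with propidium iodide (20 µg/mL) in Vindelov's solution for 30 min at RT. Flow cytometry used 488 nm excitation, FL-2 at 585 ± 21 nm, and histograms were modelled for G0/G1, S and G2/M fractions.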

HCT-116 [13] = experiment: Antiproliferative activity against human HCT116 cells assessed as decrease in total cell population at 4.80 uM after 48 hrs; type: functional; design: scale not given: the % may be the effect or the level left; procedure, shortened: as §2
HeLa [14] = experiment: Cell cycle arrest in human HeLa cells assessed as accumulation at S phase at 3.50 uM after 48 hrs; type: functional; procedure, shortened: as §4
HCT-116 [15] = experiment: Cell cycle arrest in human HCT116 cells assessed as accumulation at S phase at 4.80 uM after 48 hrs; type: functional; procedure, shortened: as §4
HeLa [16] = experiment: Cytotoxicity against human HeLa cells after 72 hrs by MTT assay; type: functional, cell-based
HCT-116 [17] = experiment: (§5) Cell cycle arrest in human HCT116 cells assessed as accumulation at G0/G1 phase at 4.80 uM after 48 hrs; type: functional
Procedure, shortened: (§6)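 Adherent plus floating cells (5 · 10^5) collected 24 or 48 h after treatment, fixed in cold 70% ethanol at −20 °C overnight, washed in PBS. RNase A (100 µg/mL) and propidium iodide (20 µg/mL) in Vindelov's solution, 30 min at RT. Flow cytometry with 488 nm excitation, emission 585 ± 21 nm; % cells per cycle phase from DNA content histograms.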

HeLa [18] = experiment: Cytotoxicity against human HeLa cells after 48 hrs by MTT assay; type: functional, cell-based
DNA [19] = experiment: Binding affinity to calf thymus DNA at 50 uM by circular dichroism spectrophotometric titration; type: nucleic-acid assay; details: Bos taurus
HCT-116 [20] = experiment: as §5; type: functional; procedure, shortened: as §6; remark: listed apart in the source
HCT-116 [21] = experiment: Antiproliferative activity against human HCT116 cells assessed as decrease in total cell population at 4.80 uM after 24 hrs; type: functional; design: scale not given: the % may be the effect or the level left; procedure, shortened: as §2
HCT-116 [22] = experiment: Cell cycle arrest in human HCT116 cells assessed as accumulation at G2/M phase at 4.80 uM after 48 hrs; type: functional; procedure, shortened: as §4
HeLa [23] = experiment: Induction of apoptosis in human HeLa cells at 3.50 uM after 48 hrs; type: functional; procedure, shortened: as §3
HeLa [24] = experiment: Cell cycle arrest in human HeLa cells assessed as accumulation at G2/M phase at 3.50 uM after 24 hrs; type: functional; procedure, shortened: as §4
HeLa [25] = experiment: Cell cycle arrest in human HeLa cells assessed as accumulation at G2/M phase at 3.50 uM after 48 hrs; type: functional; procedure, shortened: as §4
HCT-116 [26] = experiment: Antiproliferative activity against human HCT116 cells assessed as increase of floating cells in total cell population at 4.80 uM after 24 hrs; type: functional; procedure, shortened: as §2
HeLa [27] = experiment: Antiproliferative activity against human HeLa cells assessed as increase of floating cells in total cell population at 3.50 uM after 48 hrs; type: functional; procedure, shortened: as §2
HCT-116 [28] = experiment: Induction of DNA fragmentation in human HCT116 cells after 24 hrs; type: functional, cell-based; procedure, shortened: as §1
HeLa [29] = experiment: Cell cycle arrest in human HeLa cells assessed as accumulation at G0/G1 phase at 3.50 uM after 24 hrs; type: functional; procedure, shortened: as §4
HeLa [30] = experiment: Cell cycle arrest in human HeLa cells assessed as accumulation at S phase at 3.50 uM after 24 hrs; type: functional; procedure, shortened: as §4
[31] = in the assay text read “after 24 hrs” for “after 48 hrs”

CCCCCCNC(=O)Nc1ccc2cc3ccc(NC(=O)NCCCCCC)cc3nc2c1.Cl
Activity (HCT-116 [1]): Active
Activity (HeLa [2]): 87.42%
IC50 (HCT-116 [3]): 4.76 µM
Activity (HeLa [4]): 0.75%
K (DNA [5]): 0.9 ×10⁵ /M
Activity (HeLa [6]): 4.21%
Activity (HCT-116 [7]): 88.55%
IC50 (HCT-116 [8]): 3.09 µM
Activity (HeLa [9]): 91.16%
Activity (HCT-116 [10]): 5.67%
Activity (HCT-116 [11]): 12.67%
Activity (HeLa [12]): 66.57%
Activity (HCT-116 [13]): 19.84%
Activity (HeLa [14]): 21.55%
Activity (HCT-116 [15]): 22.97%
Activity (HCT-116 [15]; [31]): 21.38%
IC50 (HeLa [16]): 3.7 µM
Activity (HCT-116 [17]): 36%
IC50 (HeLa [18]): 3.49 µM
Activity (DNA [19]): Active
Activity (HCT-116 [20]): 35.98%
Activity (HCT-116 [21]): 48.1%
Activity (HCT-116 [22]): 41.06%
Activity (HCT-116 [22]; [31]): 45.1%
Activity (HeLa [23]): 1%
Activity (HeLa [24]): 13.24%
Activity (HeLa [25]): 11.88%
Activity (HCT-116 [26]): 77.94%
Activity (HeLa [27]): 4.41%
Activity (HCT-116 [28]): Active
Activity (HeLa [29]): 59.69%
Activity (HeLa [30]): 27.08%
